Laboratory results published in ChEMBL document CHEMBL5058577, “EUbOPEN Chemogenomics Library 2 (Multiplex)” (2022).

System: HEK-293T
Test: Multiplex assay against HEK293T
Format: toxicity, cell-based
Settings: human
Outline: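 Per cents of healthy-nucleus cells form the tubulin, mitochondrial-mass and membrane-permeability phenotype values. Live cells were stained at seeding with Hoechst33342, BioTracker Green Microtubule Cytoskeleton Dye, MitoTracker Red and Annexin V Alexa Fluor 680. After compound addition they were imaged on a CQ1 microscope at 37°C and 5% CO2, and CellPathfinder machine-learning gating split them into Hoechst high-intensity objects or normal cells, normal cells into healthy, pyknosed or fragmented nuclei, and pyknosed cells into mitotic or apoptotic.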

[1] = 12 h, 1 µM, compound concentration 1 uM, replicate 1
[2] = 12 h, 1 µM, compound concentration 1 uM, replicate 2
[3] = 12 h, 10 µM, compound concentration 10 uM, replicate 1
[4] = 12 h, 10 µM, compound concentration 10 uM, replicate 2
[5] = 24 h, 1 µM, compound concentration 1 uM, replicate 1
[6] = 24 h, 1 µM, compound concentration 1 uM, replicate 2
[7] = 24 h, 10 µM, compound concentration 10 uM, replicate 1
[8] = 24 h, 10 µM, compound concentration 10 uM, replicate 2
[9] = 48 h, 1 µM, compound concentration 1 uM, replicate 1
[10] = 48 h, 1 µM, compound concentration 1 uM, replicate 2
[11] = 48 h, 10 µM, compound concentration 10 uM, replicate 1
[12] = 48 h, 10 µM, compound concentration 10 uM, replicate 2

CC(C)(C)c1ccc(S(=O)(=O)Nc2ccc(Cl)cc2C(=O)c2cc[n+]([O-])cc2)cc1 [VERCIRNON]
Population Apoptotic (%) [1]: 32% | Population Fragmented Nuclei (%) [1]: 10% | Population Healthy Nuclei (%) [1]: 77% | Population Hoechst High Intensity Objects (%) [1]: 7% | Population Membrane Permeable-Phenotype (%) [1]: 0% | Population Mitochondria Different-Phenotype (%) [1]: 33% | Population Mitotic Cells (%) [1]: 68% | Population Normal (%) [1]: 92% | Population Pyknosed Nuclei (%) [1]: 12% | Population Tubulin-Different-Phenotype (%) [1]: 21% | Total Cell Count [1]: 428 | Population Apoptotic (%) [2]: 52% | Population Fragmented Nuclei (%) [2]: 5% | Population Healthy Nuclei (%) [2]: 84% | Population Mitochondria Different-Phenotype (%) [2]: 51% | Population Mitotic Cells (%) [2]: 47% | Population Pyknosed Nuclei (%) [2]: 10% | Population Tubulin-Different-Phenotype (%) [2]: 22% | Total Cell Count [2]: 424 | Population Apoptotic (%) [3]: 30% | Population Fragmented Nuclei (%) [3]: 6% | Population Healthy Nuclei (%) [3]: 83% | Population Hoechst High Intensity Objects (%) [3]: 6% | Population Membrane Permeable-Phenotype (%) [3]: 0% | Population Mitochondria Different-Phenotype (%) [3]: 35% | Population Mitotic Cells (%) [3]: 69% | Population Normal (%) [3]: 93% | Population Pyknosed Nuclei (%) [3]: 10% | Population Tubulin-Different-Phenotype (%) [3]: 37% | Total Cell Count [3]: 451 | Population Apoptotic (%) [4]: 39% | Population Fragmented Nuclei (%) [4]: 4% | Population Healthy Nuclei (%) [4]: 82% | Population Hoechst High Intensity Objects (%) [4]: 5% | Population Membrane Permeable-Phenotype (%) [4]: 1% | Population Mitochondria Different-Phenotype (%) [4]: 51% | Population Mitotic Cells (%) [4]: 60% | Population Normal (%) [4]: 94% | Population Pyknosed Nuclei (%) [4]: 13% | Population Tubulin-Different-Phenotype (%) [4]: 27% | Total Cell Count [4]: 344 | Population Apoptotic (%) [5]: 41% | Population Fragmented Nuclei (%) [5]: 8% | Population Healthy Nuclei (%) [5]: 81% | Population Hoechst High Intensity Objects (%) [5]: 6% | Population Membrane Permeable-Phenotype (%) [5]: 0% | Population Mitochondria Different-Phenotype (%) [5]: 21% | Population Mitotic Cells (%) [5]: 58% | Population Normal (%) [5]: 93% | Population Pyknosed Nuclei (%) [5]: 9% | Population Tubulin-Different-Phenotype (%) [5]: 15% | Total Cell Count [5]: 522 | Population Apoptotic (%) [6]: 28% | Population Hoechst High Intensity Objects (%) [6]: 5% | Population Mitochondria Different-Phenotype (%) [6]: 32% | Population Mitotic Cells (%) [6]: 71% | Population Normal (%) [6]: 94% | Population Tubulin-Different-Phenotype (%) [6]: 16% | Total Cell Count [6]: 521 | Population Apoptotic (%) [7]: 22% | Population Fragmented Nuclei (%) [7]: 10% | Population Healthy Nuclei (%) [7]: 77% | Population Hoechst High Intensity Objects (%) [7]: 3% | Population Membrane Permeable-Phenotype (%) [7]: 1% | Population Mitochondria Different-Phenotype (%) [7]: 15% | Population Mitotic Cells (%) [7]: 77% | Population Normal (%) [7]: 96% | Population Pyknosed Nuclei (%) [7]: 12% | Population Tubulin-Different-Phenotype (%) [7]: 20% | Total Cell Count [7]: 594 | Population Apoptotic (%) [8]: 28% | Population Fragmented Nuclei (%) [8]: 7% | Population Healthy Nuclei (%) [8]: 82% | Population Hoechst High Intensity Objects (%) [8]: 5% | Population Membrane Permeable-Phenotype (%) [8]: 0% | Population Mitochondria Different-Phenotype (%) [8]: 31% | Population Mitotic Cells (%) [8]: 71% | Population Normal (%) [8]: 94% | Population Pyknosed Nuclei (%) [8]: 9% | Population Tubulin-Different-Phenotype (%) [8]: 23% | Total Cell Count [8]: 437 | Population Apoptotic (%) [9]: 28% | Population Fragmented Nuclei (%) [9]: 16% | Population Healthy Nuclei (%) [9]: 76% | Population Hoechst High Intensity Objects (%) [9]: 2% | Population Membrane Permeable-Phenotype (%) [9]: 0% | Population Mitochondria Different-Phenotype (%) [9]: 16% | Population Mitotic Cells (%) [9]: 71% | Population Normal (%) [9]: 97% | Population Pyknosed Nuclei (%) [9]: 7% | Population Tubulin-Different-Phenotype (%) [9]: 13% | Total Cell Count [9]: 834 | Population Apoptotic (%) [10]: 32% | Population Fragmented Nuclei (%) [10]: 14% | Population Healthy Nuclei (%) [10]: 81% | Population Membrane Permeable-Phenotype (%) [10]: 2% | Population Mitochondria Different-Phenotype (%) [10]: 14% | Population Mitotic Cells (%) [10]: 67% | Population Pyknosed Nuclei (%) [10]: 4% | Population Tubulin-Different-Phenotype (%) [10]: 12% | Total Cell Count [10]: 877 | Population Apoptotic (%) [11]: 21% | Population Fragmented Nuclei (%) [11]: 13% | Population Healthy Nuclei (%) [11]: 81% | Population Hoechst High Intensity Objects (%) [11]: 3% | Population Membrane Permeable-Phenotype (%) [11]: 2% | Population Mitochondria Different-Phenotype (%) [11]: 12% | Population Mitotic Cells (%) [11]: 78% | Population Normal (%) [11]: 96% | Population Pyknosed Nuclei (%) [11]: 5% | Population Tubulin-Different-Phenotype (%) [11]: 14% | Total Cell Count [11]: 929 | Population Apoptotic (%) [12]: 25% | Population Fragmented Nuclei (%) [12]: 12% | Population Healthy Nuclei (%) [12]: 80% | Population Hoechst High Intensity Objects (%) [12]: 2% | Population Membrane Permeable-Phenotype (%) [12]: 1% | Population Mitochondria Different-Phenotype (%) [12]: 18% | Population Mitotic Cells (%) [12]: 75% | Population Normal (%) [12]: 97% | Population Pyknosed Nuclei (%) [12]: 7% | Population Tubulin-Different-Phenotype (%) [12]: 15% | Total Cell Count [12]: 586
